Bioassay records deposited in PubChem BioAssay by several laboratories.
This is a sample that favours compounds with a hit; in the whole collection about 1.7% have one here.
CAL PDZ FP-1 – blocks peptide binding to the human CAL PDZ domain | Q9HD26 | purified CAL PDZ, TMR-peptide fluorescence polarization, 1 h | inhibition, % at 24.9 µM | hit rate 0.92% among 300,000 | AID 602252;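 active = mean inhibition of at least 30% with at least half of replicates also reaching 30%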;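 note: 0% = DMSO neutral control and 100% = excess unlabeled competitor peptide PRC23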
A3A deaminase – blocks human APOBEC3A ssDNA deamination. P31941. recombinant A3A, FAM/TAMRA ssDNA deamination fluorescence. inhibition, % at 20 µM. hit rate 0.41% among 330,000;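 active = at least 40% inhibition at 20 µM here, with at most 30% in a related deaminase screen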;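 note: plate controls were A3A with DMSO for no effect and wells lacking A3A enzyme for full effect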
Target sequence (P31941 whole entry, looked up): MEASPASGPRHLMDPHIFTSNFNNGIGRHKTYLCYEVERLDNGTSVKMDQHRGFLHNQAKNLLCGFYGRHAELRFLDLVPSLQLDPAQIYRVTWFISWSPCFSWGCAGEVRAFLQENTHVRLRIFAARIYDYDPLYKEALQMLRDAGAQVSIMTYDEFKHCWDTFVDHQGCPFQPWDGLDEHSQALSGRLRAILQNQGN
Keap1-Nrf2 PPI – inhibitors of human Keap1-Nrf2 protein-protein interaction; Q14145; Keap1 Kelch-Nrf2 peptide fluorescence polarization, 1536-well; inhibition, % at 9.4 µM; hit rate 0.15% among 340,000; in the data active = inhibition above about 12%;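 note: human Keap1 Kelch domain with fluorescein labeled Nrf2 9mer peptide probe; 0% = neutral control wells and 100% = peptide positive control; higher means more block of Keap1 binding to Nrf2 peptide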
C-LANA FP – KSHV C-LANA DNA binding inhibition. MBP-C-LANA/FAM-LBS DNA binding, fluorescence polarization. inhibition, % at 9 µM. hit rate 0.078% among 340,000. AID 504423;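 active = highest replicate inhibition at or above 60% at 9 µM, even if other replicates fall short; inactive = all replicates below 60% inhibition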;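 note: 0% = neutral control wells and 100% = 4 µM acridine orange control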
CAL PDZ FP-2 – blocks peptide binding to human CAL PDZ domain. Q9HD26. purified CAL PDZ, TMR-peptide fluorescence polarization, 1 h. inhibition, % at 20 µM. hit rate 0.02% among 330,000;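 active = highest replicate inhibition of at least 40%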;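 note: plate controls were DMSO neutral control wells for no effect and unlabeled competitor peptide control wells for full effect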
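Material: tagged CAL PDZ protein CerCALP, purified; buffer or medium: sodium phosphate/NaCl buffer pH 7.4 with TCEP, IgG, Thesit; also added: fluorescent TMR peptide probe; schedule: 1 h incubation at room temperature before polarization reading; technique: fluorescence polarization from S- and P-plane intensities, G-factor corrected; control set: unlabelled peptide and DMSO controls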
A3G deaminase – APOBEC3G (human) deaminase inhibition; hit rate 0.28% among 330,000; AID 493012; Q9HC16; recombinant A3G, ssDNA deamination FAM/TAMRA fluorescence; inhibition, % at 20 µM;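 active = inhibition of at least 40% at 20 µM, with no more than 30% in the related APOBEC3A deaminase screen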;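 note: plate controls were DMSO wells with A3G for no effect and wells lacking A3G enzyme for full effect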
Target sequence (Q9HC16 whole entry, looked up): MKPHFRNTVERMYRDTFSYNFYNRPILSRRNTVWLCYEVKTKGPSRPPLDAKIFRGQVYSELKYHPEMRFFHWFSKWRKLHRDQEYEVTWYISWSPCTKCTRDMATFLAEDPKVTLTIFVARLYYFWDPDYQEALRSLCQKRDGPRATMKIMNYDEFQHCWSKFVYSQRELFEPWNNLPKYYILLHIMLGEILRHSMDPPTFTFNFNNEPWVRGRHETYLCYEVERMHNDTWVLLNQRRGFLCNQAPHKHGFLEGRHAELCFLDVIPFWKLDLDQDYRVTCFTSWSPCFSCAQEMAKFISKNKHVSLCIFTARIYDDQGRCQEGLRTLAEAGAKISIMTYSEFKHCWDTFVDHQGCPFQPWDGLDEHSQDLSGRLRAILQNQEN
Active calls of the source: *; x = not tested or not shown; + = active, no number; ! = repeats disagree.

SMILES	CAL PDZ FP-1	A3A deaminase	Keap1-Nrf2 PPI	C-LANA FP	CAL PDZ FP-2	A3G deaminase
COc1ccc(/C=N/NC(=O)CNC(=O)c2ccncc2)cc1OC	55*	-4	-9	1	-1	5
CCN(C(=O)CSc1nc(C)c(C)c(C)n1)C1CCS(=O)(=O)C1 (centres undefined)	-1	2	-7	-3	-1	-3
COc1cccc(NC(=O)CN(C)C(=O)C23CC4CC(CC(Cl)(C4)C2)C3)c1	x	-2	1	0	0	-7
Cc1ccc(NC(=S)NC2CCN(Cc3ccccc3)CC2)cc1C	47*	-9	-3	1	-1	-6
CCCC(=O)Nc1cc(C(F)(F)F)ccc1N1CCOCC1	35*	1	-5	-2	1	-11
O=C(COC(=O)/C=C/c1ccccc1Cl)NC1CCCC1	-4	-2	-3	0	-2	-1
Cc1cc(NC(=O)CSc2nnc(-c3ccc(O)cc3)o2)no1	0	-9	-4	1	-3	-6
CCN(CC)c1ccc(CNc2nc3ccccc3n2CCN2CCCCC2)cc1	43*	-2	-1	1	0	-7
CCCc1nc2c([nH]1)c(=O)n(C)c(=O)n2C	-7	0	2	1	-1	-3
Cc1ccc(O)c(C(=O)c2cnc3c(c2)c(=O)n(C)c(=O)n3C)c1	5	-3	-1	1	-1	-6
O=S(=O)(N[C@H](CO)c1ccccc1)c1ccc(Br)cc1F	-2	3	-3	-3	2	3
Cc1cccc(NC(=O)c2ccc(OCc3c(C)noc3C)cc2)n1	-4	-2	-12	-1	-4	-5
O=S(=O)(O)c1cccc2cccc(Nc3ccccc3)c12	0	14	4	96*	-2	10
CCOC(=O)CNC(=O)CSc1nnc(Cn2cnc3ccccc32)n1C	+	3	5	3	-1	-3
CCCn1c(SCC(=O)Nc2cc(Cl)ccc2OC)n[nH]c1=O	-2	-1	-5	3	0	-7
Cc1ccc2nc(-c3ccc(NC(=S)NCCC(C)C)cc3)sc2c1	+	1	-1	0	-2	3
COc1ccc(N2Cc3cccc(C(=O)N4CCOCC4)c3C2=O)cc1	1	-6	-8	1	-1	-7
O=C(CN(Cc1ccccc1)S(=O)(=O)c1ccc(F)cc1)NCCC1=CCCCC1	73*	1	3	2	25	3
CCN(CC)CCSc1nc2ccccc2n1Cc1ccccc1	x	1	-1	2	-1	16
CC(O)c1cccc(-c2ccc(CN3C[C@]4(CO)O[C@@H](CO)C[C@@H]4S3(=O)=O)cc2)c1 (some centres undefined)	42*	4	1	0	-1	6
O=C(CN1C(=O)C2C3C=CC(C3)C2C1=O)OCC(=O)c1ccc(Cl)cc1 (centres undefined)	74*	-2	-1	0	0	-5
CCC(=O)Oc1cccc(C(=O)Nc2cccc(NC(=O)c3ccco3)c2)c1	44*	2	1	1	-3	-4
CCC(=O)N1N=C(c2cccs2)CC1c1ccc(C)cc1 (centres undefined)	1	-5	1	5	-1	-9
COc1ccc(NC(=O)Cn2nc(C)c3ccccc3c2=O)cc1	37*	-5	0	1	33	-9
COc1ccc(NS(=O)(=O)c2c(C)cc(C)cc2C)cc1	-3	1	-2	3	0	-5
SMILES	CAL PDZ FP-1	A3A deaminase	Keap1-Nrf2 PPI	C-LANA FP	CAL PDZ FP-2	A3G deaminase
CCOC(=O)c1ccc(NC(=S)NNC(=O)c2cc(-c3cccnc3)nc3ccccc23)cc1	49*	-1	0	-1	-2	7
COC(=O)c1cn(CC(=O)Nc2ccccc2C)c2ccccc12	-1	-8	3	3	x	-8
CCCC(C)NC(=O)CSc1nnc(-c2c[nH]c3ccccc23)o1 (centres undefined)	46*	1	-2	1	-2	-7
CC(=O)NC(c1cccc([N+](=O)[O-])c1)c1ccc2cccnc2c1O (centres undefined)	-2	-3	-1	-1	0	-8
O=C(Nc1ccc2cn[nH]c2c1)c1ccccc1F	85*	2	-3	0	-1	1
COc1cc(-n2ccnc2SC)c(Cl)cc1Cl	54*	-2	5	0	0	-3
O=C(c1cc2cc(Cl)ccc2[nH]1)N1CCN(C(=O)c2ccco2)CC1	-5	0	-2	0	-3	4
CC(C)(C)c1ccc(/C=N/N2CCN(c3ccccn3)CC2)cc1	53*	0	-5	-1	-1	1
COC(=O)c1cc2c(C(F)(F)F)nn(C)c2s1	0	-2	4	1	-1	-3
N#Cc1nc(/C=C/c2ccccc2)oc1NCCCN1CCOCC1	36*	-7	7	1	0	-11
Cc1cccc(N(CC(=O)NC2CCCCC2)C(=O)CCCC(=O)Nc2ccccn2)c1	74*	-3	-1	1	-1	7
NC(=O)C1c2ccccc2Oc2ccccc21	75*	3	-4	0	x	2
Cc1c(C(=O)N2CCCCC2)c(S(=O)(=O)NCc2ccc(Cl)cc2)c(C)n1C	77*	-4	-2	3	0	-5
CC(C)Oc1ccc(C(=O)OCC(=O)NC(=O)NC2CCCC2)cc1	3	-4	-3	0	0	-8
O=C1OCc2ccc(NC(=O)C3CC3)cc21	-4	2	2	84*	0	-3
CCOC(=O)CCSc1nnc(-c2cccnc2)n1-c1ccccc1OC	67*	-4	3	1	1	-4
O=C(Cc1ccccc1)NCC(=O)N1CCc2ccccc2C1	0	-3	3	1	0	-10
O=C(NCc1ccco1)c1ccccc1-c1nc(-c2ccc(F)cc2)no1	-5	3	1	2	-1	2
O=C1CCCC(=O)C1=Cc1c[nH]c2ccccc12	70*	-1	-4	-1	-1	-4
CCC1(c2ccc(Cl)cc2)NC(=O)N(CC(=O)N2CCN(C(=O)c3ccco3)CC2)C1=O (centres undefined)	0	-2	-6	1	-1	-7
N#Cc1c(-c2ccccc2F)cc(C2CC2)nc1SCC(=O)c1cccs1	6	3	-8	0	0	-8
Cc1ccc(C(=O)NC(NC(=O)c2ccc(C)cc2)c2cccc([N+](=O)[O-])c2)cc1	5	3	3	1	0	1
O=C(COC(=O)c1ccc(NC(=O)C2CC=CCC2C(=O)O)cc1)c1ccccc1 (centres undefined)	67*	4	1	0	x	-2
